An excerpt weighted towards active compounds, which were near 4.1% of everything screened.
KCNK9 block: inhibitors of human KCNK9 two-pore domain potassium channel | Q9NPC2 | B-score at 10 µM | 1.2% of 310,000 active | AID 488922 | HEK293 KCNK9, FluxOR thallium flux fluorescence; stronger effect = lower value;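 active means ratio B-score over 3 SD below the library mean, with starting fluorescence within 5 SD of its mean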;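 further: negative B-score means less thallium flux so channel inhibition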
KCNK3 inh: human KCNK3 channel inhibition, primary screen. O14649. CHO-KCNK3 thallium flux, FluxOR fluorescence; stronger effect = lower value. B-score at 10 µM. 0.84% of 340,000 active. AID 602410;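 active means B-score under library mean minus 4 SD, starting fluorescence ratio at most library mean plus 5 SD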;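 further: more negative B-score means stronger inhibition of thallium flux through KCNK3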
KCC2 mod: KCC2 (human) Cl- transport modulation; 2.2% of 190,000 active; KCC2 cells, thallium flux FluoZin-2 fluorescence; B-score of Tl+ flux slope (higher = more flux/activation; lower = inhibition) at 10 µM; Q9H2X9; AID 1456;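 active means thallium flux slope and its plate-corrected score both differing from the plate sample mean at a set confidence after two filtering rounds, in either direction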;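 further: slope of fluorescence scaled to starting intensity during 10 to 20 s after thallium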
hERG rescue: shields human hERG channel from block by proarrhythmic agents; Q12809; CHO-hERG, FluxOR thallium flux, dofetilide IC70 present; activation (rescue from dofetilide block), less the hit threshold, % at 10 µM; 0.51% of 310,000 active; AID 1511;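 active means activation above the mean of controls blocked by dofetilide plus 5 SD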;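 further: thallium influx through hERG after potassium depolarization seen as dye fluorescence rise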
KCNQ1 act: potentiates or activates the human KCNQ1 potassium channel; P51787; CHO-K1 KCNQ1, thallium flux FluxOR fluorescence; stronger effect = higher value; B-score at 10 µM; 0.35% of 310,000 active; AID 2648;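 active means fluorescence ratio B-score, a plate-corrected score, at least three library SD, with initial intensity B-score within 5 SD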
Target sequence (P51787 whole entry, looked up): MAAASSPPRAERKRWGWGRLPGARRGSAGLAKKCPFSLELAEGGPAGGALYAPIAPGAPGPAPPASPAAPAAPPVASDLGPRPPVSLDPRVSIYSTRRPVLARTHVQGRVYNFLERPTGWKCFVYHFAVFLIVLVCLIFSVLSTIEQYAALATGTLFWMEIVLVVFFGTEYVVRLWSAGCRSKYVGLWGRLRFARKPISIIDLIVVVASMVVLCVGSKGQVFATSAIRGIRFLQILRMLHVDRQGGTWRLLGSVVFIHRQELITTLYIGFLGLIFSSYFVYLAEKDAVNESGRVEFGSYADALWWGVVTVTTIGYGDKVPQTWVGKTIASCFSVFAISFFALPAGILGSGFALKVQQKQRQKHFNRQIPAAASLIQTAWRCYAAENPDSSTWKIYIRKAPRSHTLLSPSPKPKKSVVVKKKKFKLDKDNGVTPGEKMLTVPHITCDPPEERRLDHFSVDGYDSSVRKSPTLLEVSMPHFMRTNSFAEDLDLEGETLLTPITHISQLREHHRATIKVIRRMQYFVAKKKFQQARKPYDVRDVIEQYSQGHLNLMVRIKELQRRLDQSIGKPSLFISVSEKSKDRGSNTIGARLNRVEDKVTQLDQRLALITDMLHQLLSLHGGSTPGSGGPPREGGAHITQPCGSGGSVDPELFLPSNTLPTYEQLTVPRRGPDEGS
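Doses: Single concentration per compound, DMSO matched to controls | Test system: KCNQ1-transfected CHO-K1 cells | Timing: 90 min dye loading and 20 min compound exposure, both at room temperature | Measured by: Kinetic FluxOR thallium fluorescence, 10-s 1-Hz baseline, 110-s post-stimulus read | Medium: Assay buffer with matched DMSO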
KCNQ1 block: human KCNQ1 channel inhibition; P51787; CHO-K1 KCNQ1, FluxOR thallium flux fluorescence; stronger effect = higher value; B-score at 10 µM; 1.3% of 310,000 active; AID 2642;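 active means compounds whose thallium flux B-score, printed positive for inhibition, exceeds three library SD while starting fluorescence stays within three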;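 further: channel opened by potassium depolarization with thallium stimulus after 20 min compound exposure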
KCC2 secondary: KCC2 (human) modulation, secondary assay. AID 1713. normalised thallium flux (F/F0 slope) at 10 µM. shares compounds with KCC2 mod. HEK293-KCC2, thallium flux, FluoZin2 fluorescence; stronger effect = higher value. 15% of 3,700 active;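 active means thallium flux slope above the same plate's solvent-only control mean plus 3 SD; inconclusive means the two replicate wells disagree; inactive means no significant difference from solvent-only control wells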
KCC2 bumet counter: bumetanide-insensitive thallium flux in KCC2 cells with ouabain, counter-screen; shares compounds with KCC2 mod; HEK293-KCC2 + bumetanide/ouabain, thallium flux FluoZin2; stronger effect = higher value; normalized thallium flux at 10 µM; 49% of 3,700 active; AID 1714;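 active means thallium entry rate above the same plate's blocked-transporter control wells by more than 3 SD; inconclusive means the two repeat wells disagree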;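 further: raw slope of fluorescence over initial fluorescence between 10 and 20 s after thallium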
KCC2 sec2: KCC2 (human) modulation, second secondary assay. shares compounds with KCC2 mod. HEK293-KCC2, thallium flux FluoZin2 fluorescence; actives lie on both sides; F/F0 rise rate, 10–20 s post-thallium. normalized thallium flux at 10 µM. 23% of 3,700 active. AID 1715;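 active means thallium flux slope more than 3 SD above or below the plate's solvent-only control mean, mostly below; inconclusive means the two repeat wells disagreed; inactive means no significant shift from solvent-only controls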;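 further: raw slope with 0.1% DMSO as baseline and bumetanide as block control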
HEK counter1: parental HEK flux effect, counter-screen. HEK293 parental cells, thallium flux FluoZin2, ouabain; baseline-ratio fluorescence slope, 10–20 s after thallium. AID 1716. thallium flux rate (normalised fluorescence) at 10 µM. 46% of 3,700 active. shares compounds with KCC2 mod;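 active means thallium flux rate significantly above the same plate's solvent-only control wells, beyond their mean plus 3 SD; inconclusive means the two replicate wells gave conflicting results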
KCC2 ouabain: modulates human KCC2 on retest with ouabain. shares compounds with KCC2 mod. HEK293-KCC2, thallium flux FluoZin2 fluorescence; bidirectional: low = inhibitor, high = activator. 48% of 3,700 active. raw Tl+ flux slope (below DMSO = inhibition, above = activation) at 10 µM;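 active means thallium flux slope beyond 3 SD from same-plate DMSO control mean in most replicates, usually higher, sometimes lower; inconclusive means repeat tests gave conflicting results; inactive means no significant difference from controls in most replicates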;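 further: slope of initial-normalized fluorescence between seconds 10 and 20 after thallium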
HEK counter2: parental HEK flux effect, counter-screen 2; shares compounds with KCC2 mod; HEK293 parental, thallium flux FluoZin-2 fluorescence slope; thallium flux slope at 10 µM; 33% of 3,700 active; AID 1718;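 active means thallium flux slope above the same plate's solvent-control mean plus 3 SD in both duplicate wells; inconclusive means duplicate wells that disagreed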;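 further: run without ouabain in cells lacking the KCC2 cotransporter; slope of fluorescence scaled to its starting value between 10 and 20 s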
Active calls of the source: *.

`COc1ccc(C(=O)NCCc2nnc3ccc(SCC(=O)N4CCCC4)nn23)cc1` gave KCNK9 block inactive, KCNK3 inh inactive, hERG rescue -5.4, KCNQ1 act inactive and KCNQ1 block inactive.
`O=C(NCc1ccccn1)C(=O)Nc1nc(-c2ccccc2)cs1` gave KCNK9 block inactive, KCNK3 inh inactive, KCC2 mod 3.48, hERG rescue -11.8, KCNQ1 act inactive and KCNQ1 block inactive.
CCCn1c(SCC(=O)N2CCCCC2)nnc1-c1ccco1 was read as KCNK9 block inactive, KCNK3 inh inactive, KCC2 mod 5.59*, hERG rescue -7.0, KCNQ1 act inactive, KCNQ1 block inactive, KCC2 secondary 0.00843, KCC2 bumet counter 0.00613, KCC2 sec2 0.0324, HEK counter1 0.00737, KCC2 ouabain 0.0217 and HEK counter2 0.00971.
For CCOC(=O)N1CCN(Cc2nc(N)nc(Nc3ccc(Oc4ccccc4)cc3)n2)CC1 the results were KCNK3 inh inactive, KCC2 mod -4.12*, KCC2 secondary 0.0065, KCC2 bumet counter 0.00382, KCC2 sec2 0.0284, HEK counter1 0.00726, KCC2 ouabain 0.0171 and HEK counter2 0.00957.
Screening O=C(NC(=S)Nc1ccccc1N1CCOCC1)c1ccc(-c2ccccc2F)o1 returned KCNK9 block inactive, KCNK3 inh inactive, KCC2 mod 15.1*, hERG rescue -5.3, KCNQ1 act 13*, KCNQ1 block inactive, KCC2 secondary 0.0112, KCC2 bumet counter 0.0283*, KCC2 sec2 0.0369, HEK counter1 0.0336*, KCC2 ouabain 0.0307* and HEK counter2 0.0122.
`Cc1ccc(NC(=O)COC(=O)/C=C/c2ccccc2)cc1S(=O)(=O)N1CCOCC1` gave KCNK9 block inactive, KCNK3 inh inactive, KCC2 mod -4.07*, hERG rescue -4.0, KCNQ1 act inactive, KCNQ1 block inactive, KCC2 secondary inconclusive, KCC2 bumet counter 0.00437, KCC2 sec2 0.0208*, HEK counter1 inconclusive, KCC2 ouabain 0.0116* and HEK counter2 0.00906.
Screening Cc1cc(NS(=O)(=O)c2ccc(NC(=O)c3oc4ccccc4c3C)cc2)no1 returned KCNK9 block inactive, KCNK3 inh inactive, KCC2 mod -2.87*, hERG rescue -18.1, KCNQ1 act inactive, KCNQ1 block inactive, KCC2 secondary 0.00856, KCC2 bumet counter 0.00733, KCC2 sec2 0.0326, HEK counter1 0.00441, KCC2 ouabain inconclusive and HEK counter2 0.0119.
CCn1nc(C)c(/C=N/NC(=S)Nc2ccc(Cl)cc2Cl)c1C was read as KCNK9 block inactive, KCNK3 inh inactive, KCC2 mod 4.47*, hERG rescue 4.8*, KCNQ1 act inactive, KCNQ1 block inactive, KCC2 secondary 0.00815, KCC2 bumet counter 0.0105*, KCC2 sec2 0.031, HEK counter1 0.0084*, KCC2 ouabain inconclusive and HEK counter2 inconclusive.
Screening C[N+]1(C)CCCC(OC(=O)C(O)(c2ccccc2)c2ccccc2)C1 (stereo not drawn) returned KCNK9 block inactive, KCNK3 inh inactive, hERG rescue -2.8, KCNQ1 act inactive and KCNQ1 block inactive.
For CC(/C=C/c1ccccc1)=N\NC(=S)NC(C)C the results were KCNK9 block inactive, KCNK3 inh inactive, KCC2 mod 8.02*, hERG rescue -9.1, KCNQ1 act inactive, KCNQ1 block inactive, KCC2 secondary 0.00683, KCC2 bumet counter 0.0181*, KCC2 sec2 0.0304, HEK counter1 0.0171*, KCC2 ouabain inconclusive and HEK counter2 0.0136*.
`COc1ccccc1/C=C1\SC(=S)N(CC(=O)NC2CCS(=O)(=O)C2)C1=O` (stereo not drawn) gave KCNK9 block inactive, KCNK3 inh inactive, hERG rescue -15.7, KCNQ1 act inactive and KCNQ1 block inactive.
`COC(=O)c1ccccc1NC(=S)NC(=O)COc1ccccc1Cl` gave KCNK9 block inactive, KCNK3 inh inactive, KCC2 mod 18.5*, hERG rescue -12.2, KCNQ1 act inactive, KCNQ1 block inactive, KCC2 secondary 0.0228*, KCC2 bumet counter 0.0498*, KCC2 sec2 inconclusive, HEK counter1 0.0119*, KCC2 ouabain 0.024* and HEK counter2 0.0158*.
Screening CN1CCN(NS(=O)(=O)c2ccc(Cl)cc2)CC1 returned KCNK9 block inactive, KCNK3 inh inactive, hERG rescue -0.7, KCNQ1 act inactive and KCNQ1 block inactive.
Screening CCN(Cc1ccccc1)S(=O)(=O)c1ccccc1Br returned KCNK3 inh inactive.
`CCOc1ccc(NC(=O)CN(C)C(=O)c2ccccc2CCc2ccccc2)cc1OCC` gave KCNK9 block inactive, KCNK3 inh inactive, hERG rescue -5.4, KCNQ1 act inactive and KCNQ1 block inactive.
`Cc1cccc(N2C(=O)CS/C2=N\NC(=O)c2ccc(Br)cc2)c1C` gave KCNK9 block inactive, KCNK3 inh inactive, KCC2 mod 7.93*, hERG rescue 5.6*, KCNQ1 act inactive, KCNQ1 block inactive, KCC2 secondary 0.00604, KCC2 bumet counter 0.0348*, KCC2 sec2 0.0363, HEK counter1 0.0229*, KCC2 ouabain 0.0343* and HEK counter2 0.0238*.
For O=C(COc1ccc(Br)cc1)Nc1ccc(N2CCOCC2)cc1N1CCOCC1 the results were KCNK3 inh inactive.

Compound activity from PubChem.
